pEC50: −log10 of the molar value. Calls of active or inactive are those of the source.
Tests used:
[1] = target: Fibroblast growth factor receptor 1 (Homo sapiens) (UniProt P11362); assay: Inhibition of FGFR1 (unknown origin)
[2] = target: CDK2/Cyclin A2 (Homo sapiens) (UniProt P24941+P20248); assay: Inhibition of CDK2/cyclin A (unknown origin); assay type: protein-complex assay
[3] = target: MAP kinase-activated protein kinase 2 (Homo sapiens) (UniProt P49137); assay: Inhibition of MAPKAPK2 (unknown origin)
[4] = target: D(1A) dopamine receptor (Homo sapiens) (UniProt P21728); assay: Binding affinity to human dopamine D1 receptor by radioligand binding assay
Method in brief: (§1)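 CEREP panel binding measured by displacement of an antagonist radioligand.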

[5] = target: Histamine H1 receptor (Homo sapiens) (UniProt P35367); assay: Binding affinity to human histamine H1 receptor by radioligand binding assay; method in brief: as §1
Chain of Histamine H1 receptor (Homo sapiens) (P35367 whole entry): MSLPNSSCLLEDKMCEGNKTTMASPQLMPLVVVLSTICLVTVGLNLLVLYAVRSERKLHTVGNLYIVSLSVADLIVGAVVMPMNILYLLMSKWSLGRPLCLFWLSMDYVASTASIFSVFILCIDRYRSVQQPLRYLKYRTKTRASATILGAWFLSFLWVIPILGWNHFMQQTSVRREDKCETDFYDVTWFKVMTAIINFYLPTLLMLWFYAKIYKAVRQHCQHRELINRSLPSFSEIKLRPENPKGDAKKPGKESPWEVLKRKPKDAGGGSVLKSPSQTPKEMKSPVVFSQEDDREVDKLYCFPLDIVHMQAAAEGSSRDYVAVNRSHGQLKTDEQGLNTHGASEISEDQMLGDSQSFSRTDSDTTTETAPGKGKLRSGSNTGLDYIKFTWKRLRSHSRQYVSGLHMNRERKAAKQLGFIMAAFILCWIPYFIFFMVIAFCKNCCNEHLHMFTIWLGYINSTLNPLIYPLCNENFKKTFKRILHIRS

[6] = target: Myosin light chain kinase 2, skeletal/cardiac muscle (Homo sapiens) (UniProt Q9H1R3); assay: Inhibition of MYLK2 (unknown origin)
[7] = target: Epidermal growth factor receptor (Homo sapiens) (UniProt P00533); assay: Inhibition of EGFR (unknown origin)
[8] = target: Rho-associated protein kinase 1 (Homo sapiens) (UniProt Q13464); assay: Inhibition of ROCK1 (unknown origin)
Chain of Rho-associated protein kinase 1 (Homo sapiens) (Q13464 2-1354 limits assumed): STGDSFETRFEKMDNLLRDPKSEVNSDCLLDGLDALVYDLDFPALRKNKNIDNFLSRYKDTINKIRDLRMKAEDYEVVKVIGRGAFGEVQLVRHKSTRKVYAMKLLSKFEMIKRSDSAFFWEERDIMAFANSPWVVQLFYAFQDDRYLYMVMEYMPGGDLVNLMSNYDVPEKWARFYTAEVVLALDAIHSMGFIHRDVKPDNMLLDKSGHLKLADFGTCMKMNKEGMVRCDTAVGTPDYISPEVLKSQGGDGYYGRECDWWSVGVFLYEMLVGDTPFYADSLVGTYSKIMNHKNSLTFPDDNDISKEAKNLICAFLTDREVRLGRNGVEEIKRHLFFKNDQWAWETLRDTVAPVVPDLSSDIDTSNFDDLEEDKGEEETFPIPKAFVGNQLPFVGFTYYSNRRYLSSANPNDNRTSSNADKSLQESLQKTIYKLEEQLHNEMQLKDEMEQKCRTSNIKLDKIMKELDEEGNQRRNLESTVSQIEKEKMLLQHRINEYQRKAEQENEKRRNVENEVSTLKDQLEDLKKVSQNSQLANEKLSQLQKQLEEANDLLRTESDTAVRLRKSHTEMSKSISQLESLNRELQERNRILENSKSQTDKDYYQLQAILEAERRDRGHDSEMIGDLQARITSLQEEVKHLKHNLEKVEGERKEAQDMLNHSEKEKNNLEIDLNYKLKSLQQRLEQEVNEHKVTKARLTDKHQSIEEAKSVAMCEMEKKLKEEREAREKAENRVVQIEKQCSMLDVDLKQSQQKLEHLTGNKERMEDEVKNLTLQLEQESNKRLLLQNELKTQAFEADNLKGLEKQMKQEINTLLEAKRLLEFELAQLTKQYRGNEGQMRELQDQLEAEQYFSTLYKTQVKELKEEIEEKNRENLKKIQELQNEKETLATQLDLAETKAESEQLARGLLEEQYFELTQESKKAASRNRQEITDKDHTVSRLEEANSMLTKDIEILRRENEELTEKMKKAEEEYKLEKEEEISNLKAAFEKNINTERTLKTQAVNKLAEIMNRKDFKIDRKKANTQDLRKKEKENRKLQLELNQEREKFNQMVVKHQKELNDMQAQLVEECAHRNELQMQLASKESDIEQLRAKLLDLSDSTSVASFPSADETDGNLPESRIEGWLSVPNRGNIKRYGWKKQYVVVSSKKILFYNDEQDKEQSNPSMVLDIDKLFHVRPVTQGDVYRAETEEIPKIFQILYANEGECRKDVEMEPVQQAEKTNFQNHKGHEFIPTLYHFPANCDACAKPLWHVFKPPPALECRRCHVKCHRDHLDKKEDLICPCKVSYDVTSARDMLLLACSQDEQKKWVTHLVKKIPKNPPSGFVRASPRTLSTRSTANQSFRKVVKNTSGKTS

[9] = target: Tyrosine-protein kinase BTK (Homo sapiens) (UniProt Q06187); assay: Inhibition of BTK (unknown origin)
[10] = tested on: HT-29; assay: Antiproliferative activity against human HT-29 cells at 10 uM after 5 days; assay type: functional; conditions: HT-29, 120 h
Method in brief: (§2)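 Cells plated in Optimem-GlutaMax medium and cultured overnight before exposure to 10 µM compound. Viability measured with CytoTox-Glo after 5 days of treatment.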

[11] = target: Serine/threonine-protein kinase 26 (Homo sapiens) (UniProt Q9P289); assay: Inhibition of MST4 (unknown origin)
[12] = target: Serine/threonine-protein kinase pim-2 (Homo sapiens) (UniProt Q9P1W9); assay: Inhibition of PIM2 (unknown origin)
[13] = target: 3-phosphoinositide-dependent protein kinase 1 (Homo sapiens) (UniProt O15530); assay: Inhibition of PDK1 (unknown origin)
[14] = target: Angiopoietin-1 receptor (Homo sapiens) (UniProt Q02763); assay: Inhibition of Tie2 (unknown origin)
[15] = target: Casein kinase I isoform alpha (Homo sapiens) (UniProt P48729); assay: Inhibition of CSNK1A1 (unknown origin)
[16] = target: Mu-type opioid receptor (Homo sapiens) (UniProt P35372); assay: Binding affinity to human mu opioid receptor by radioligand binding assay
Chain of Mu-type opioid receptor (Homo sapiens) (P35372 whole entry): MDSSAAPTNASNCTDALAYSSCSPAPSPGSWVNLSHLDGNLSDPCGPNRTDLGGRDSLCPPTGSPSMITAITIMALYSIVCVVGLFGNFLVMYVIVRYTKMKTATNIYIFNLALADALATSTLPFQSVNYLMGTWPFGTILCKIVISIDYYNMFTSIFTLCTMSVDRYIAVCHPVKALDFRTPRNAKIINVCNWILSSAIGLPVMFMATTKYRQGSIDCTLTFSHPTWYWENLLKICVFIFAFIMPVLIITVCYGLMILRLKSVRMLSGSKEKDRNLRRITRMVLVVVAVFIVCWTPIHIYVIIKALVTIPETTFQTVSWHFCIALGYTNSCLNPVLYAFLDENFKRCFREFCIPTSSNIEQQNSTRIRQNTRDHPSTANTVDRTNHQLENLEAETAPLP
Method in brief: (§3)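 CEREP panel binding measured by displacement of an agonist radioligand.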

[17] = target: High affinity nerve growth factor receptor (Homo sapiens) (UniProt P04629); assay: Inhibition of NTRK1 (unknown origin)
[18] = target: T1, Pyruvate kinase PKM (Homo sapiens, UniProt P14618); assay: Activation of PKM2 in human Snu182 cells assessed as extracellular acidification rate at 10 uM after 18 hrs; assay type: cell-based
Method in brief: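 Snu182 cells seeded at 12k/well in RPMI with 10% FBS and 2 mM glutamine, cultured overnight, then given 10 µM compound for 18 h at 37°C, 5% CO2. Medium switched to XF DMEM with 5 mM glucose plus 10 µM compound; OCR and ECAR measured on a Seahorse XF96 analyzer.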
Target sequence in this assay (P14618 2-531 limits assumed): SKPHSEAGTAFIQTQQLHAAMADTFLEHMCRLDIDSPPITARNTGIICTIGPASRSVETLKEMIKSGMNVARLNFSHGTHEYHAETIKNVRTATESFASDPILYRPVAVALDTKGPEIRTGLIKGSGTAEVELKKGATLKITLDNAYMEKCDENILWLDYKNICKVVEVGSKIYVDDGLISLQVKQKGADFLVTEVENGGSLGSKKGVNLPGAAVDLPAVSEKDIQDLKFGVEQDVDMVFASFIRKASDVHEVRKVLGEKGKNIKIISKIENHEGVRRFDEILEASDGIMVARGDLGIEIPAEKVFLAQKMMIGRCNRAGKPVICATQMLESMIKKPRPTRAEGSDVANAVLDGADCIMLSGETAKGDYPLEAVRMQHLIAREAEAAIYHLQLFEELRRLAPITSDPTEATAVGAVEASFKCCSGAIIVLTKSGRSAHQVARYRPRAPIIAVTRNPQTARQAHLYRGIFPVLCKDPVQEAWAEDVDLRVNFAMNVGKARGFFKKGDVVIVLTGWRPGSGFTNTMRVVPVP

[19] = target: Serine/threonine-protein kinase 3 (Homo sapiens) (UniProt Q13188); assay: Inhibition of STK3 (unknown origin)
[20] = target: MAP kinase p38 (Homo sapiens) (UniProt O15264+Q15759+Q16539+P53778); assay: Inhibition of p38 (unknown origin); assay type: protein assay
[21] = target: cAMP-dependent protein kinase catalytic subunit alpha (Homo sapiens) (UniProt P17612); assay: Inhibition of PRKACA (unknown origin)
[22] = target: Protein kinase C beta type (Homo sapiens) (UniProt P05771); assay: Inhibition of PRKCB2 (unknown origin)
[23] = tested on: Salmonella typhimurium; assay: Genotoxicity in Salmonella typhimurium by Ames test; assay type: toxicity, organism-based; conditions: salmonella enterica subsp. enterica serovar typhimurium
[24] = tested on: SNU-182; assay: Antiproliferative activity against human SNU182 cells at 10 uM after 5 days; assay type: functional, cell-based; method in brief: as §2
[25] = target: Mitogen-activated protein kinase 1 (Homo sapiens) (UniProt P28482); assay: Inhibition of MAPK1 (unknown origin)
[26] = target: Serine/threonine-protein kinase Chk2 (Homo sapiens) (UniProt O96017); assay: Inhibition of CHEK2 (unknown origin)
[27] = target: Serine/threonine-protein kinase MARK1 (Homo sapiens) (UniProt Q9P0L2); assay: Inhibition of MARK1 (unknown origin)
[28] = tested on: SNU-449; assay: Antiproliferative activity against human SNU449 cells at 10 uM after 5 days; assay type: functional, cell-based; method in brief: as §2
[29] = tested on: JHH2; assay: Antiproliferative activity against human JHH2 cells at 10 uM after 5 days; assay type: functional, cell-based; method in brief: as §2
[30] = species: Homo sapiens; assay: Binding affinity to L-type calcium channel diltiazem binding site (unknown origin) by radioligand binding assay
[31] = target: Tyrosine-protein kinase Lck (Homo sapiens) (UniProt P06239); assay: Inhibition of LCK (unknown origin)
[32] = target: Cannabinoid receptor 1 (Homo sapiens) (UniProt P21554); assay: Binding affinity to cannabinoid CB1 receptor (unknown origin)
[33] = target: Serine/threonine-protein kinase Nek2 (Homo sapiens) (UniProt P51955); assay: Inhibition of NEK2 (unknown origin)
[34] = target: Phosphatidylinositol 4-phosphate 3-kinase C2 domain-containing subunit alpha (Homo sapiens) (UniProt O00443); assay: Inhibition of PIK3C2A (unknown origin)
[35] = target: Hepatocyte growth factor receptor (Homo sapiens) (UniProt P08581); assay: Inhibition of cMet (unknown origin)
Chain of Hepatocyte growth factor receptor (Homo sapiens) (P08581 whole entry): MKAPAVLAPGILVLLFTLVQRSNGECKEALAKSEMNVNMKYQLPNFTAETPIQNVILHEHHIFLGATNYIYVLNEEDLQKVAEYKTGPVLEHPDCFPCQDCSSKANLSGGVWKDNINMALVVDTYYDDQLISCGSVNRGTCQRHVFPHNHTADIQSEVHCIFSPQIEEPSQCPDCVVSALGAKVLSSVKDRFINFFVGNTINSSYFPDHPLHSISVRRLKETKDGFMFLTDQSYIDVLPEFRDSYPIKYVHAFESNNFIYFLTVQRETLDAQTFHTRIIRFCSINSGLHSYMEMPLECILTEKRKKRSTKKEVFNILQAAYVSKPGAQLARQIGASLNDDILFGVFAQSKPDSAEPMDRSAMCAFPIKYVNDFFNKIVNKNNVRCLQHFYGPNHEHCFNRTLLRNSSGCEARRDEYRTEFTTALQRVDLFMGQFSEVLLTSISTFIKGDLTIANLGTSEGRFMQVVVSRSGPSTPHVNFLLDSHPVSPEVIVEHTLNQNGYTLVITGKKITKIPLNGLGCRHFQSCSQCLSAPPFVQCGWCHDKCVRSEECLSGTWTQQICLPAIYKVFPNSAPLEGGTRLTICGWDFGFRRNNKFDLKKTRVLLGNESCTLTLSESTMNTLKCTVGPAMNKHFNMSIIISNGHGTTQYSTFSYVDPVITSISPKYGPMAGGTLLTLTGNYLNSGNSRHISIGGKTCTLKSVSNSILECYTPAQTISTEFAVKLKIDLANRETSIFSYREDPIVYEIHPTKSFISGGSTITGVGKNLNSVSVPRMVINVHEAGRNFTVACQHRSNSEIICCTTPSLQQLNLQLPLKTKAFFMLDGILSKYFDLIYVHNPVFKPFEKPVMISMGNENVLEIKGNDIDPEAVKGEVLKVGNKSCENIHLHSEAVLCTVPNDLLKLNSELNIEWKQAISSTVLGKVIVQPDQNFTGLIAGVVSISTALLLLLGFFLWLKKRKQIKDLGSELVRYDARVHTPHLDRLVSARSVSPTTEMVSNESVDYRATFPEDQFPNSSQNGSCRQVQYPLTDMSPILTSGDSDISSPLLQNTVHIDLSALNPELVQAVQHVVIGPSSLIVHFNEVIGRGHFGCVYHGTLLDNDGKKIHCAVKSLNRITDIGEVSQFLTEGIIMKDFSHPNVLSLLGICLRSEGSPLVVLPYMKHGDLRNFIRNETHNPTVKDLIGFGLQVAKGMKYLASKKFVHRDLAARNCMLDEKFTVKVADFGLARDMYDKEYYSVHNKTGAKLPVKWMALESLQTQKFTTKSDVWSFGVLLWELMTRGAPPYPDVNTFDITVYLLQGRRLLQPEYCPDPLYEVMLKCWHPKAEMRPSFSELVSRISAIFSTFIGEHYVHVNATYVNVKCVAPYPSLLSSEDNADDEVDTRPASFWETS

[36] = target: Serine/threonine-protein kinase TAO2 (Homo sapiens) (UniProt Q9UL54); assay: Inhibition of TAOK2 (unknown origin)
[37] = Kinetic solubility of the compound at pH 7.4; assay type: physicochemical; conditions: buffer, read-out: Kinetic_solubility
[38] = target: Tyrosine-protein kinase ZAP-70 (Homo sapiens) (UniProt P43403); assay: Inhibition of ZAP70 (unknown origin)
[39] = target: T1, Pyruvate kinase PKM; assay: Activation of PKM2 in human Huh7 cells assessed as production of pyruvate and ATP by fluorescence assay; assay type: cell-based, Huh-7
Method in brief: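 Huh7 hepatocellular carcinoma cells were treated with compound and lysed, and the lysate was given PEP and ADP. The pyruvate formed was oxidized by pyruvate oxidase, and the fluorescence, proportional to pyruvate, was read as cellular pyruvate kinase activity.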

[40] = target: Glycogen synthase kinase-3 beta (Homo sapiens) (UniProt P49841); assay: Inhibition of GSK3B (unknown origin)
[41] = target: Vascular endothelial growth factor receptor 2 (Homo sapiens) (UniProt P35968); assay: Inhibition of KDR (unknown origin)
[42] = target: T1, Pyruvate kinase PKM; assay: Activation of PKM2 in human Huh7 cells assessed as formation of enzyme tetramers; assay type: cell-based; conditions: Huh-7
Target sequence in this assay (P14618 2-531 limits assumed): as the sequence (P14618 2-531 limits assumed) above

[43] = Passive permeability from apical to basolateral side of dog RRCK cells; assay type: ADME, cell-based, Canis lupus familiaris, MDCKII-LE; conditions: MDCK, read-out: permeability
[44] = target: 5-hydroxytryptamine receptor 2B (Homo sapiens) (UniProt P41595); assay: Binding affinity to human 5-HT2B receptor by radioligand binding assay; method in brief: as §3

Chain of Fibroblast growth factor receptor 1 (Homo sapiens) (P11362 22-822 limits assumed): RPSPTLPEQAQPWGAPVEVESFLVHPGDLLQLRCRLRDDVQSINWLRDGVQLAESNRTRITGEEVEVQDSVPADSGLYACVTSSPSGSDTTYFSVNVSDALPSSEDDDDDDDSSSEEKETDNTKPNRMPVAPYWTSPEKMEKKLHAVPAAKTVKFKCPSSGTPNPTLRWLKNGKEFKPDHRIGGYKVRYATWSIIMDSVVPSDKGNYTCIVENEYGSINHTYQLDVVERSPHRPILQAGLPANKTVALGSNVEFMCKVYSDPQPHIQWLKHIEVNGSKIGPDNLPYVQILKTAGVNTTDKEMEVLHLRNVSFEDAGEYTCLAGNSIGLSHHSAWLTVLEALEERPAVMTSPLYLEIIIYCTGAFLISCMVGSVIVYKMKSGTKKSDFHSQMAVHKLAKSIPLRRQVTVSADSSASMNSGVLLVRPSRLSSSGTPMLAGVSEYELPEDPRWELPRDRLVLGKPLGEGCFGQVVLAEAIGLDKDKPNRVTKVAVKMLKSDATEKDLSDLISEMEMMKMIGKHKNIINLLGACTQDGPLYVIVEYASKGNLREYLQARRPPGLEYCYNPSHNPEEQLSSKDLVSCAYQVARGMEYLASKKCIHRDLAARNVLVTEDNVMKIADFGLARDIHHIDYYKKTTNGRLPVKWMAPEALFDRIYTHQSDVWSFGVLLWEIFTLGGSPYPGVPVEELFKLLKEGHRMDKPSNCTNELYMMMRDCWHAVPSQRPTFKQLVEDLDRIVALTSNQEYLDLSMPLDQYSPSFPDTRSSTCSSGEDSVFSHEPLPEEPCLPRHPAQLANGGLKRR

Cc1cccc2nc(Cn3cnc4ccccc43)cc(=O)n12
inactive: inhibition [1] | inhibition [2] | inhibition [3] | Activity [4] | Activity [5] | inhibition [6] | inhibition [7] | inhibition [8] | inhibition [9] | inhibition [11] | inhibition [12] | inhibition [13] | inhibition [14] | inhibition [15] | Activity [16] | inhibition [17] | inhibition [19] | inhibition [20] | inhibition [21] | inhibition [22] | Activity [24] | inhibition [25] | inhibition [26] | inhibition [27] | Activity [28] | Activity [29] | Activity [30] | inhibition [31] | Activity [32] | inhibition [33] | inhibition [34] | inhibition [35] | inhibition [36] | inhibition [38] | inhibition [40] | inhibition [41] | Activity [44]
Non-toxic: Activity [23]
7.15: pEC50 [39]
20.5 ×10⁻⁶ cm/s: Papp A→B [43]
active: Activity [42]
109%: Activity [18]
178 µM: solubility kinetic [37]
2.83%: inhibition at 10 µM [10]

— ChEMBL document CHEMBL2385076, “Discovery of 2-((1H-benzo[d]imidazol-1-yl)methyl)-4H-pyrido[1,2-a]pyrimidin-4-ones as novel PKM2 activators” (Bioorg Med Chem Lett, 2013)
